Data on 13 compounds can be found in ChEMBL document CHEMBL1127444, “Aza-tricyclic substance P antagonists” (J Med Chem, 1994).

Chain of Substance-P receptor (P25103 whole entry): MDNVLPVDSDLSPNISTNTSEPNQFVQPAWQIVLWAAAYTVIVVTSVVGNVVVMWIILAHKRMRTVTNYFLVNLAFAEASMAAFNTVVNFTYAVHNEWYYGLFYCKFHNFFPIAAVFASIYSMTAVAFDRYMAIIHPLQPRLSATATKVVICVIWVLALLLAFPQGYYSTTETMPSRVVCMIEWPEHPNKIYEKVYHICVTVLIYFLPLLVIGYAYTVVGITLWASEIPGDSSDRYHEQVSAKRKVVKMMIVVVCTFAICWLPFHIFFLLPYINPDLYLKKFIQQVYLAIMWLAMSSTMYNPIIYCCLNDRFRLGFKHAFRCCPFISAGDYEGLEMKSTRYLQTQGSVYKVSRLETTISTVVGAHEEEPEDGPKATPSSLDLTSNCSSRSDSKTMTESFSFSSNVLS

One assay is filed under the species Cavia porcellus. In words: Inhibition of capsaicin-induced plasma extravasation in guinea pig ureter. Format: functional. Put shortly:
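Male Hartley guinea pigs (300–400 g), fasted overnight, anaesthetised with pentobarbital 25 mg/kg. Compound given po 1 h before capsaicin, at four doses. Evans Blue 30 mg/kg iv, then 5 min later 30 μM capsaicin in 0.1% BSA Krebs bicarbonate, 10 mL per animal. Killed 10 min later. Ureter extracted in formamide at 60 °C for 24 h and OD read at 600 nm. ED50 with 95% confidence limits.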
`COc1ccccc1CN[C@H]1C2C3CCCC2CN(C3)[C@H]1C(c1ccccc1)c1ccccc1`: the ED50 worked out at 4.43 mg/kg.
In turn, `COc1ccccc1CNC1C2CC3CCC(C2)N3[C@H]1C(c1ccccc1)c1ccccc1` (stereo not given in full) showed an ED50 of 4.13 mg/kg.
The same measure, in the same setting: next, `COc1ccccc1CNC1C2C3CCC2CN(C3)[C@H]1C(c1ccccc1)c1ccccc1` (stereo not given in full): 2.61 mg/kg; `COc1ccccc1CN[C@H]1C2CCN(CC2)[C@H]1C(c1ccccc1)c1ccccc1` [CP-96345]: 2.83 mg/kg.

A further assay has as its target Substance-P receptor (Homo sapiens, UniProt P25103). In words: Tested in vitro for the binding affinity towards NK1 receptor in human IM-9 cells using [125I]-labeled bolton-hunter substance P as ligand. It is filed as cell-based. Put shortly: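 IC50 from six-point concentration–response curves, each concentration in duplicate. Mean ± SEM of three separate experiments.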
In the case of `Clc1ccccc1CN[C@H]1C2C3CCCC2CN(C3)[C@H]1C(c1ccccc1)c1ccccc1`, the IC50 is 39 nM. This lies in the double-digit nanomolar range.
Turning to `c1ccc(CNC2C3CC4CCC(C3)N4[C@H]2C(c2ccccc2)c2ccccc2)cc1` (stereo not given in full), the IC50 was 68 nM. Against the preceding compound, the IC50 is about 1.7-fold higher.
Regarding `c1ccc(CN[C@H]2C3C4CCCC3CN(C4)[C@H]2C(c2ccccc2)c2ccccc2)cc1`, the IC50 is 230 nM.
`COc1ccccc1CNC1C2CC3CCOC(C2)N3[C@H]1C(c1ccccc1)c1ccccc1` (stereo not given in full) showed an IC50 of 7.2 nM.
Still for that read-out and setting: next, `Clc1ccccc1CNC1C2CC3CCC(C2)N3[C@H]1C(c1ccccc1)c1ccccc1` (stereo not given in full): 7.1 nM; `FC(F)(F)c1ccccc1CNC1C2CC3CCCC(C2)N3[C@H]1C(c1ccccc1)c1ccccc1` (stereo not given in full): 4400 nM.
Same read-out and setting: for `COc1ccccc1CNC1C2CC3CCC(C2)N3[C@H]1C(c1ccccc1)c1ccccc1` (stereo not given in full) the value was 0.92 nM; for `c1ccc(CNC2C3CC4CCCC(C3)N4[C@H]2C(c2ccccc2)c2ccccc2)cc1` (stereo not given in full), 170 nM; for `Clc1ccccc1CNC1C2CC3CCCC(C2)N3[C@H]1C(c1ccccc1)c1ccccc1` (stereo not given in full), 58 nM.
In turn, `COc1ccccc1CNC1C2C3CCC2CN(C3)[C@H]1C(c1ccccc1)c1ccccc1` (stereo not given in full) showed an IC50 of 2.4 nM.
Still for that read-out and setting: for `COc1ccccc1CNC1C2CC3CCCC2CN3[C@H]1C(c1ccccc1)c1ccccc1` (stereo not given in full) the value was 1.9 nM.
